Legend:
[1] = target: Protein kinase C delta type (Homo sapiens, UniProt Q05655); assay: Displacement of [3H]PDBu from recombinant Protein kinase C delta
Procedure, shortened: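 Competitive binding of [3H]PDBu (Kd 2.9 nM) to recombinant PKCδ. Ki derived from the IC50 of the binding curve. Number of repetitions given per compound.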

[2] = tested on: HL-60; assay: Effective concentration against HL-60 cell differentiation; type: functional, cell-based; details: Homo sapiens
[3] = tested on: HL-60; assay: Effective concentration against monocytes of HL-60 cells growth inhibition; type: functional, cell-based; details: Homo sapiens
Procedure, shortened: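 HL-60 cells grown in RPMI1640 with 5% FBS (not delipidized), penicillin G and streptomycin, at 37 °C in humidified 5% CO2. Compounds taken from 2 mM ethanol stocks, with final ethanol below 0.5%. Cells seeded at about 8 × 10⁴ cells/mL and counted after 4 days. EC50 for growth inhibition.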

Sequence of Protein kinase C delta type (Q05655 whole entry): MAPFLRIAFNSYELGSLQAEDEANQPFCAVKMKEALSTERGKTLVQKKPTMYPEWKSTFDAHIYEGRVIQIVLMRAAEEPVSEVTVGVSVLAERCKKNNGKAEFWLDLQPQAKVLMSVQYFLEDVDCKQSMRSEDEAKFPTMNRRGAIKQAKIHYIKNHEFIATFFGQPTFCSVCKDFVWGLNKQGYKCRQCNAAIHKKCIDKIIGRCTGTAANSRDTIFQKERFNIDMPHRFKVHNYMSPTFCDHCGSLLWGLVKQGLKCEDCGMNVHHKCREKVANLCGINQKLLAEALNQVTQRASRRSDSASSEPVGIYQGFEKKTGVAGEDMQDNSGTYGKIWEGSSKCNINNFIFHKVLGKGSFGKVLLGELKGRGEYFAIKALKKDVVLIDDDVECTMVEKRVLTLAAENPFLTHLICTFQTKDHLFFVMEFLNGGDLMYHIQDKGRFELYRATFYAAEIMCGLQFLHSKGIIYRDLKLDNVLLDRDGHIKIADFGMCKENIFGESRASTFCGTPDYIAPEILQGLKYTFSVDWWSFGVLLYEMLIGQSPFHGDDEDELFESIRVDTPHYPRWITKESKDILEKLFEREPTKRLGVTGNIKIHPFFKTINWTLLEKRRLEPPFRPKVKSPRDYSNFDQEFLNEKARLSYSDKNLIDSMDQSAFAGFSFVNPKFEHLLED

| EC50 [2] [nM] | SMILES | Ki [1] [nM] | EC50 [3] [nM] |
| --- | --- | --- | --- |
|  | CC(C)[C@H]1C(=O)N[C@H](CO)Cc2cc3c(cc2N1C)C(C)(C)CCC3(C)C | 5100 |  |
| 200 | CCCCCCCCCCC1C(=O)N[C@H](CO)Cc2ccccc2N1C (stereo partly drawn) | 3 |  |
|  | CCCCCCCCCCc1ccc2c(c1)N(C)[C@@H](C(C)C)C(=O)N[C@H](CO)C2 | 5.9 |  |
|  | C=C[C@@]1(C)CC[C@](C)(C(C)C)c2cc3c4c(c[nH]c4c21)C[C@@H](CO)NC(=O)[C@H](C(C)C)N3C | 0.32 | 5 |
|  | CC(C)[C@H]1C(=O)N[C@H](CO)Cc2c[nH]c3cccc(c23)N1C [INDOLACTUM] | 80 | 5 |
| 70 | CC(C)[C@H]1C(=O)N[C@H](CO)Cc2cc3c(cc2N1C)C1(CCCCC1)CCC3 | 19 |  |
|  | CCCCCCCCCCc1ccc2c(c1)C[C@@H](CO)NC(=O)[C@H](C(C)C)N2C | 32 |  |
| 20 | CC(C)[C@H]1C(=O)N[C@H](CO)Cc2cc3c(cc2N1C)C1(CCC3)CCC(C)(C)CC1 | 14 |  |
|  | CC(C)[C@H]1C(=O)N[C@H](CO)Cc2cc3c(cc2N1C)C(C)(C)CCC3 | 65 |  |
|  | CC(C)[C@H]1C(=O)N[C@H](CO)Cc2ccccc2N1C | 1700 | > 1000 |

| SMILES | EC50 [2] [nM] | Ki [1] [nM] | EC50 [3] [nM] |
| --- | --- | --- | --- |
| CC(C)[C@H]1C(=O)N[C@H](CO)Cc2cc3c(cc2N1C)CCCC3(C)C | 7000 | 1700 |  |
